Activity calls are given as the source filed them. The rule behind the calls is not given here.

One assay concerns P388. As to the kind of experiment: Inhibition of P388 leukemia cells growth in culture. Format: functional, cell-based. To be noted: Mus musculus. The essentials: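 P388 leukemia cells in exponential growth were exposed to drug for 70 h. IC50 is the micromolar concentration that reduces cell growth to 50% of control values.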
For a further assay, the system named is Nucleic Acid. Kind of assay: Inhibitory concentration against ethidium bromide binding to [poly(dA-dT)] [poly(dA-dT)]. In kind it is nucleic-acid assay. The essentials: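 Fluorometric ethidium displacement using poly[d(A-T)]. C50 is the micromolar ligand concentration that displaces 50% of previously bound ethidium. For intercalators it is inversely proportional to the ligand–DNA association constant.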

Assay [1] concerns Mus musculus. Kind of assay: Percentage increase in lifespan of P388 tumor-bearing mice compared with tumor-bearing controls at optimal dose of 150 mg/kg/day; NA = Not active. In kind it is functional, organism-based. The method, boiled down: (§1)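 Mice were inoculated ip with 10^6 P388 leukemia cells. Drug was given ip on days 1, 5 and 9 in 0.1 mL of 30% v/v EtOH-water, with dose in mg/kg/day. Optimal dose was determined, and ILS is the % lifespan increase over tumor-bearing controls at that dose.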

In assay [2] the test system is Mus musculus. As to the kind of experiment: Optimal dose required to inhibit P388 leukemia cells when administered intraperitoneally in mice. Format: functional. The essentials:
as §1

Assay [3] relates to Mus musculus. Kind of assay: Percentage increase in lifespan of P388 tumor-bearing mice compared with tumor-bearing controls at optimal dose of 65 mg/kg/day; NA= Not active. In kind it is functional, organism-based. The essentials:
as §1

Assay [4] has as its system Mus musculus. Kind of assay: Percentage increase in lifespan of P388 tumor-bearing mice compared with tumor-bearing controls at optimal dose of 65 mg/kg/day. Format: functional.
In assay [5] the test system is Mus musculus. Kind of assay: Percentage increase in lifespan of P388 tumor-bearing mice compared with tumor-bearing controls at optimal dose of 65 mg/kg/day; NA=Not active. Format: functional, organism-based. The method, boiled down: as §1

A word on the IC50: it is the concentration needed to halve the response being measured. A higher IC50 goes with weaker potency in that assay. The term ILS denotes how much longer treated animals lived than controls. Turning to `CN(C)CCNC(=O)c1cccc2c(=O)c3ccccc3[nH]c12`, the midpoint of inhibition in the assay with P388, the IC50, lay at 1.7 µM. The C50 with Nucleic Acid came out at 15 µM. The ILS result in the assay with Mus musculus [1] was “inactive”.
In the assay on Mus musculus [2], `C[N+](C)(C)CC(=O)N/N=C\c1cccc2cc3cccnc3nc12` gave an OD of 65 mg/kg/day. Further, in the assay on Mus musculus [3], the ILS result was “inactive”. In the assay on P388, this compound showed an IC50 of 1.65 µM. Besides, the C50 with Nucleic Acid turned out to be 11.1 µM.
As to `CN(C)CCn1c(=O)c2cccc3c(=O)c4ccncc4n(c1=O)c32`, the IC50 in the assay with P388 is above 40 µM. The compound also registered a C50 with Nucleic Acid of 10.7 µM.
In the assay on P388, `CN(C)CCNC(=O)c1cccc2c(O)c3ccncc3nc12` showed an IC50 above 40 µM. In the assay on Nucleic Acid, the C50 amounted to 18.5 µM.
With `Oc1c2cccc(/C=N\NC3=NCCN3)c2nc2cccnc12`, in the assay with P388, the IC50 was above 40 µM. Further, in the assay on Nucleic Acid, the C50 is 9.6 µM.
With `CN(C)CCNC(=O)c1cccc2cc3ccccc3nc12`, in the assay with Mus musculus [4], the ILS at 65 mg/kg/day is 91%. Further, the IC50 with P388 is 0.11 µM. For the same compound, the C50 in the assay with Nucleic Acid is 5 µM.
As to `CN(C)CCNC(=O)c1ccc([N+](=O)[O-])c2c(O)c3cccnc3nc12`, the OD with Mus musculus [2] is 65 mg/kg/day. Besides, in the assay with Mus musculus [4], the ILS at 65 mg/kg/day was 31%. For the same compound, the IC50 in the assay with P388 was found to be 0.018 µM. In addition, in the assay with Nucleic Acid, the C50 was found to be 10.4 µM.
Compound `C(=N/NC1=NCCN1)/c1cccc2cc3cccnc3nc12` yielded an IC50 with P388 of 12 µM. In addition, in the assay with Nucleic Acid, the C50 was 5 µM.
As to `CN(C)CCNC(=O)c1ccc([N+](=O)[O-])c2cc3cnccc3nc12`, the IC50 in the assay with P388 was found to be 5 µM. Moreover, the C50 in the assay with Nucleic Acid was 4.4 µM.
Consider `CN(C)CCNC(=O)c1cc([N+](=O)[O-])cc2c(O)c3cccnc3nc12`, for which inhibition in the assay on P388 was half-maximal at 1.3 µM (IC50). In the assay on Nucleic Acid, this compound showed a C50 of 11 µM.
For `C(=N/NC1=NCCN1)/c1cccc2cc3ccncc3nc12` the same measures were 25 µM and 5.9 µM.
In the assay with Mus musculus [2], `CN(C)CCNC(=O)c1ccc([N+](=O)[O-])c2cc3ncccc3nc12` gave an OD of 45 mg/kg/day. The ILS entry in the assay with Mus musculus [3] was “inactive”. Also, in the assay on P388, 0.085 µM corresponded to half-maximal inhibition (IC50). The compound further yielded a C50 in the assay with Nucleic Acid of 3.1 µM.
The compound `CN(C)CCNC(=O)c1cc([N+](=O)[O-])cc2c(O)c3ccccc3nc12` gave an OD in the assay on Mus musculus [2] of 45 mg/kg/day. In the assay on Mus musculus [3], the ILS entry was “inactive”. In addition, in the assay with P388, the IC50 is 0.91 µM. In the assay with Nucleic Acid, this compound registered a C50 of 4.5 µM.
For `CN(C)CCNC(=O)c1ccc([N+](=O)[O-])c2cc3cccnc3nc12` the same measures were 20 mg/kg/day, “inactive”, 0.15 µM and 2.1 µM.
As for `CN(C)CCNC(=O)c1cccc2cc3ccncc3nc12`, in the assay on P388, inhibition was half-maximal at 8.3 µM (IC50). In addition, the C50 in the assay on Nucleic Acid was 4.6 µM.
For `CN(C)CCNC(=O)C1=CC=C([N+](=O)[O-])C2C(=O)c3ccccc3N=C12` (stereo unspecified), in that order: 0.55 µM and 23 µM.
On to `C(=N/NC1=NCCN1)/c1cccc2cc3ncccc3nc12`, for which the OD with Mus musculus [2] was determined as 45 mg/kg/day. The ILS result in the assay on Mus musculus [3] was “inactive”. Further, the IC50 with P388 stood at 3.3 µM. The C50 in the assay on Nucleic Acid turned out to be 5.4 µM.
As to `CN(C)CCNC(=O)c1cccc2c(O)c3ccc([N+](=O)[O-])cc3nc12`, the OD in the assay on Mus musculus [2] is 65 mg/kg/day. The ILS result in the assay with Mus musculus [3] is “inactive”. The compound further had an IC50 in the assay with P388 of 1.2 µM. Further, in the assay on Nucleic Acid, the C50 amounted to 4.1 µM.
In the assay with P388, `C[N+](C)(C)CC(=O)N/N=C\c1cccc2c(O)c3cccnc3nc12` registered an IC50 above 40 µM. The C50 in the assay on Nucleic Acid was 7.3 µM.
In turn, `Oc1c2cccnc2nc2c(/C=N\NC3=NCCN3)cccc12` gave a half-maximal inhibitory concentration (IC50) in the assay with P388 of 22 µM. For the same compound, in the assay with Nucleic Acid, the C50 is 4 µM.
`CN(C)CCNC(=O)c1cccc2c(O)c3cccnc3nc12` showed an IC50 in the assay with P388 of 5.5 µM. Further, the C50 in the assay on Nucleic Acid came to 27.7 µM. Also, the ILS entry with Mus musculus [1] was “inactive”.
Take `C(=N/NC1=NCCN1)/c1cccc2cc3cnccc3nc12`: the IC50 with P388 was 12.3 µM. Moreover, the C50 in the assay with Nucleic Acid was 6.6 µM.
Consider `CN(C)CCNC(=O)c1cccc2cc3cccnc3nc12`, for which the IC50 in the assay with P388 amounted to 0.49 µM. The ILS entry in the assay on Mus musculus [5] is “inactive”. In the assay on Nucleic Acid, the C50 was found to be 7.6 µM.
With `CN(C)CCNC(=O)c1cccc2c(O)c3cc([N+](=O)[O-])ccc3nc12`, the IC50 with P388 was found to be 3.5 µM. The compound also showed a C50 in the assay with Nucleic Acid of 5.9 µM.
With `CN(C)CCNC(=O)c1cccc2cc3ncccc3nc12`, in the assay on Mus musculus [4], the ILS at 65 mg/kg/day turned out to be 48%. The compound further returned a 50% inhibitory concentration (IC50) in the assay with P388 of 4.4 µM. The C50 with Nucleic Acid was found to be 11.1 µM.
`CN(C)CCNC(=O)c1cccc2c(O)c3cnccc3nc12` came in with an IC50 in the assay with P388 above 40 µM.
The compound `CN(C)CCNC(=O)c1ccc([N+](=O)[O-])c2c(O)c3cnccc3nc12` registered an IC50 with P388 of 1 µM. In the assay with Nucleic Acid, this compound displayed a C50 of 6.2 µM.
Consider `CN(C)CCNC(=O)c1cccc2c(O)c3cccc([N+](=O)[O-])c3nc12`, for which the OD in the assay on Mus musculus [2] worked out at 45 mg/kg/day. Further, the ILS at 65 mg/kg/day with Mus musculus [4] was 65%. Half-maximal inhibition in the assay on P388 (IC50) was put at 0.083 µM. The same compound gave a C50 with Nucleic Acid of 2.4 µM.
